Measurements published in the RNAGym collection of RNA variant scans (doi:10.1126/science.aae0568).
This sample holds only a part of the variants without activity.

B1: tRNA (parent)
chain: GUUCCGUUGGCGUAAUGGUAACGCGUCUCCCUCCUAAGGAGAAGACUGCGGGUUCGAGUCCCGUACGGAACG

Variants of: B1
Experiment: yeast fitness relative to wild type (ratio to wild type); higher = fitter; tRNA-Arg(CCU), competitive growth, 37 C, YPD
In short: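 For this measurement, the tRNA-Arg(CCU) gene was varied by chemical synthesis at a 3% per-site mutation rate across 69 sites, and each variant was placed at the native genomic locus in Saccharomyces cerevisiae. The pooled strains went through a 24-hour competition in YPD at 37°C in six parallel replicates, with amplicons from start and end populations read by 100-nucleotide paired-end sequencing. Darwinian fitness relative to wild type followed from the change in each genotype's frequency. Genotypes needed ≥ 100 starting reads, and estimates < 0.5 were set to 0.5.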

Point of comparison: GUUCCGUUGGAGUAAUGGUAACGCGUUUCCCUCCUAAGGAGAAGACUGAGGGUUCGAGUCCCGUACGGAACG [C11A C27U C49A], yeast fitness 0.752. Against it:
- GUUCCGUUGGAGUAAUGGUAACGCGUCUUCCUUCUAAGGAGAAGACUGCGGGUUCGAGUCCCGUACGGAACG [C11A C29U C33U] — lower, ≤ 0.5
- GUUCCGUUGGAGUAAUGGUAACGCGUUUCCCUCCUAAGGAGAAUACUGCGGGUUCGAGUCCCGGGCGGAACG [C11A C27U G44U U64G A65G] — lower, 0.593
- GUUCCGUUGGAGUAAUGGUAACGCGUCUCGCUCCUAAGGAGAAGUCUGCGGGUUCGGGUACCGUACGGAACG [C11A C30G A45U A57G C60A] — lower, ≤ 0.5
- GUUCCGUUGGAGUAAUGGUAACGCGUCUCCGUCCUAAGGAGAAGACUGCGGGUUCGAGUUCCGUACGGAACG [C11A C31G C60U] — lower, ≤ 0.5
- GUUCCGUUGGAGUAAUGGUAACGCGUCUCCCUGGUAAGGAGAAGACUGCGGGUUCGAGUCACGUACGGAACG [C11A C33G C34G C61A] — lower, ≤ 0.5
- GUUCCGUUGGAGUAAUGGUAACGCGUGUCCCUCCUAAGGAGAAGACUGCGGGUUCGAGACCCGUACGGAACG [C11A C27G U59A] — lower, ≤ 0.5
- GUUCCGUUGGAGUAAUGGUAACGCGUCUCCCUCAUAAGGAGAACACUGCGGGUUCGAGUCCCGUACGGAUCG [C11A C34A G44C A70U] — lower, ≤ 0.5
- GUUCCGUUGGAGUAAUGGUAACGCGUCUCGCUCCUAAGGAGAAGUCUGCGGGUUCCAGUCCCGUACGGAACG [C11A C30G A45U G56C] — lower, ≤ 0.5
- GUUCCGUUGGAGUAAUGGUAACGCGUCUUCGUCCUAAGGAGAAGACUGCGGGUUCGACUCCCGUACGGAACG [C11A C29U C31G G58C] — lower, ≤ 0.5
- GUUCCGUUGGAGUAAUGGUAACGCGUCUCUCUCCUAAGGAGACGACUGCGGGUUCGAGUCCCGUACUGAACG [C11A C30U A43C G67U] — lower, ≤ 0.5
- GUUCCGUUGGAGUAAUGGUAACGCGUCUACCUCCUAAGGAGGAGACUGCGGGUUCGAGUCCCGUACGGAACG [C11A C29A A42G] — lower, ≤ 0.5
- GUUCCGUUGGAGUAAUGGUAACGCGUUUCCCUCCUAAGGAGAAGAGUGCGGGUUCGAGUCCCGUACGGAACG [C11A C27U C46G] — lower, 0.524
- GUUCCGUUGGAGUAAUGGUAACGCGUUUCCCUCCUAAGGACGAGACUGCGGGUUCGAGUGCCGUACGGAACG [C11A C27U G41C A42G C60G] — lower, ≤ 0.5
- GUUCCGUUGGAGUAAUGGUAACGCGUCUCCGUCCUAAGGAGUAGACUGCGGGUUCGAGUCCCGUACGGAACG [C11A C31G A42U] — lower, 0.537
- GUUCCGUUGGAGUAAUGGUAACGCGUCUCCUUCCUAAGGAGAAGACUGCGGGUUCGAGUCCCGUUCGGAACG [C11A C31U A65U] — lower, ≤ 0.5
- GUUCCGUUGGAGUAAUGGUAACGCGUCUCGCUCCUAAGGAGAAGACUGCGGGUUCGAGUCCCGUACGGAACG [C11A C30G] — lower, ≤ 0.5
- GUUCCGUUGGAGUAAUGGUAACGCGUCUCACUCCUAAGGAGAAGACUGCGGGUUCGAGUCCCGUACGGAACG [C11A C30A] — lower, 0.523
- GUUCCGUUGGAGUAAUGGUAACGCGUCUCUCUCCUAAGGAGAAGACUGCGGGUUCGAGUCCCGUACGGAACG [C11A C30U] — lower, 0.598
- GUUCCGUUGGAGUAAUGGUAACGCGUCUCCCUGCUAAGGAGAAGACUGCGGGUUCGAGUCCCGUACGGAACG [C11A C33G] — lower, 0.654
- GUUCCGUUGGAGUAAUGGUAACGCGUCUCCCUUCUAAGGAGAAGACUGCGGGUUCGAGUCCCGUACGGAACG [C11A C33U] — lower, 0.533
- GUUCCGUUGGAGUAAUGGUAACGCGUCUCCAUCCUAAGGAGAAGACUGCGGGUUCGAGUCGCGUCCGGACCG [C11A C31A C61G A65C A70C] — lower, ≤ 0.5
- GUUCCGUUGGAGUAAUGGUAACGCGUCUGCCUCCUAAGGAGAAGACUGCGGGUACGAGUCCCGUACGGAACG [C11A C29G U54A] — lower, 0.69
- GUUCCGUUGGAGUAAUGGUAACGCGUCUCCCUACUCAGGAGAAGACUGCGGGUUCGAGUCCCCUAGGGAACG [C11A C33A A36C G63C C66G] — lower, 0.582
- GUUCCGUUGGAGUAAUGGUAACGCGUCUCCGUUCUAAGGAGAAGACUGCGGGUUCGAGUCGCGAACGGAACG [C11A C31G C33U C61G U64A] — lower, ≤ 0.5
- GUUCCGUUGGAGUAAUGGUAACGCGUCUCCAUCCUAAGGAGAAGACUGCGGGUUCGAGUCCCGUAGGGUACG [C11A C31A C66G A69U] — lower, ≤ 0.5
- GUUCCGUUGGAGUAAUGGUAACGCGUCUCCUUCCUAAGGAGAAGACUGCGGGUUCGAGUCCCGUACGGAUCG [C11A C31U A70U] — lower, 0.629
- GUUCCGUUGGAGUAAUGGUAACGCGUUUCCCUCCUGAGGAGAAGACUGAGGGUUCGAGUCCCGUACGGAACG [C11A C27U A36G C49A] — lower, ≤ 0.5
- GUUCCGUUGGAGUAAUGGUAACGCGUUUCCCUUCCAAGGAGAAGACUGCGGGUUCGAGUCGCGUGCGGAACG [C11A C27U C33U U35C C61G A65G] — lower, ≤ 0.5
- GUUCCGUUGGAGUAAUGGUAACGCGUUUCCCUUCCAAGGAGAAGACUGCGGGUUCGAGUCCUGUGCGGAACG [C11A C27U C33U U35C C62U A65G] — lower, ≤ 0.5
- GUUCCGUUGGAGUAAUGGUAACGCGUCUCCAUCCUAAGGAGAACACUGCGGGUUCGAGUCCCGUGCGGAACG [C11A C31A G44C A65G] — lower, 0.553
- GUUCCGUUGGAGUAAUGGUAACGCGUCUCCAUCCUAAGGAGAACACUGCGGGUUCGAGUCCCGUUCGGAACG [C11A C31A G44C A65U] — lower, ≤ 0.5
- GUUCCGUUGGAGUAAUGGUAACGCGUCUCCCUCAUAAGGAGAAGACUGCGGGUUUGAGUACCGUACGGAACG [C11A C34A C55U C60A] — lower, ≤ 0.5
- GUUCCGUUGGAGUAAUGGUAACGCGUCUCCUUCUUAAGGAGAAGACUGCGGGUUCGACUUCUCUACGGAACG [C11A C31U C34U G58C C60U C62U G63C] — lower, ≤ 0.5
- GUUCCGUUGGAGUAAUGGUAACGCGUCUCUCUCCUAAGGAGAAGACUGCGGGUUCAAGUCCCGUACGGCACG [C11A C30U G56A A69C] — lower, ≤ 0.5
- GUUCCGUUGGAGUAAUGGUAACGCGUCUACCUCCUAAGGAGAAGACUGCGGGUUCGAGUCCCGUACCGAACG [C11A C29A G67C] — lower, ≤ 0.5
- GUUCCGUUGGAGUAAUGGUAACGCGUCUGCCUCCUAAGGAGAAGACUGCGGGUUCGAGUCCCGUUCGAAACG [C11A C29G A65U G68A] — lower, ≤ 0.5
